An excerpt weighted towards active compounds, which were near 1.8% of everything screened.
TLR4 MyD88 comp: inhibitors of TLR4-MyD88 association in cells, primary screen, cell-based, HeLa CL3-4, BLA complementation, FRET ratio; inhibition, % at 8.4 µM; AID 861, 2007; HeLa CL3-4 TLR4/MyD88 BLA complementation; 200,000 tested, 0.18% active; in the data active = inhibition above about 25%;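 note: 0% = vehicle and 100% = reference inhibitor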
MC4R antagonist: MC4R antagonists of cAMP signaling, primary screen, cell-based, TR-FRET, antagonist arm of biased-ligand search; Melanocortin receptor 4 (Homo sapiens), P32245; MC4R-expressing cells, MTII-stimulated cAMP, LANCE TR-FRET; inhibition, % at 6.5 µM; 360,000 tested, 0.48% active; AID 540295, 2011;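 active = inhibition above its plate's cutoff, the mean of tested wells on that plate plus 3 SD, cut at about 29% in these data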;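 note: 0% = Melanotan II alone and 100% = Melanotan II plus saturating MCL0020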
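Material: human MC4R-expressing U2OS cells. Probe or stimulus: Melanotan II challenge. Dosing: 6.5 µM single dose. Times: 30-min compound, 1-h challenge, 1-h detection, room temperature. Technique: TR-FRET with Eu-cAMP and labeled anti-cAMP, 671 nm. Replication: singlicate.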
NOD2 RIPK2 PPI: NOD2-RIPK2 binding disruptors in cells, primary screen, fluorescence, CHO cells, BLA complementation; Receptor-interacting serine/threonine-protein kinase 2 (Homo sapiens), O43353; CCF4 ratio; inhibition, % at 4.98 µM; 360,000 tested, 0.38% active; AID 624267, 2012; in the data active = inhibition above about 21%;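 note: 0% = vehicle only and 100% = reference blocker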
MC4R barr agon: MC4R agonists recruiting beta-arrestin, primary screen, cell-based, luminescence, agonist arm of biased-ligand search | Melanocortin receptor 4 (Homo sapiens), P32245 | 360,000 tested, 0.98% active | U2OS MC4R beta-arrestin complementation; percent of melanotan II response, DMSO zero | activation, % at 8.9 µM;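 active = activation above a per-plate cutoff, the mean activation of sample wells on that plate plus 3 SD, cut at about 8% in these data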
TLR9-MyD88 block: inhibitors of TLR9-MyD88 association in cells, primary screen, cell-based, CHO, BLA complementation, fluorescence; inhibition, % at 4.98 µM; 340,000 tested, 0.21% active; CCF4 FRET ratio;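 active = inhibition above the mean over all tested compounds plus 3 SD, cut at about 21% in these data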;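 note: 0% = DMSO only wells and 100% = clavulanate BLA inhibitor control wells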
U2OS cAMP counter: nonselective cAMP signaling inhibitors, parental cells, counter-screen for MC4R biased antagonist project, cell-based, TR-FRET, U2OS, forskolin, triplicate; shares compounds with MC4R antagonist; LANCE TR-FRET; inhibition, % at 6.5 µM; 1,600 tested, 26% active; AID 602193, 2012;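 active = mean inhibition over triplicates above the low-control well mean plus 3 SD, set per campaign, cut at about 13% in these data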;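 note: signal is single emission at 671 nm which falls as cellular cAMP rises; 0% = forskolin-stimulated wells and 100% = buffer without forskolin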
MC4R antag conf: MC4R cAMP antagonists, retest, confirmation, cell-based, TR-FRET | shares compounds with MC4R antagonist | MC4R-expressing cells, MTII-stimulated cAMP | inhibition, % at 6.5 µM | 1,600 tested, 27% active | AID 602195, 2012; in the data active = inhibition above about 29%;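 note: 0% = agonist stimulated wells alone and 100% = agonist stimulated wells plus saturating reference antagonist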
Active calls of the source: *; nt = no result given.

SMILES	TLR4 MyD88 comp	MC4R antagonist	NOD2 RIPK2 PPI	MC4R barr agon	TLR9-MyD88 block	U2OS cAMP counter	MC4R antag conf
CN(C(=O)COC(=O)c1nc(Cl)c(Cl)c(Cl)c1Cl)C1CCS(=O)(=O)C1 (centres undefined)	-0.1	43.2*	14.7	-1.8	19.1	14.8*	37.7*
Cc1ccc(Cn2ncc(Cl)c(Cl)c2=O)cc1	5.7	49.4*	8.2	-2.4	6.7	33.2*	50.2*
CC(NC(=O)CCC(=O)NC(C)C1COc2ccccc2O1)C1COc2ccccc2O1 (centres undefined)	-8.1	0.5	-2.7	-0.5	-10.1	nt	nt
COc1ccccc1C(=O)NC(CCSC)C(=O)OCC(=O)N1CCCC1=O (centres undefined)	nt	28.6*	0.7	-1.9	2.3	17.1*	41.8*
COc1cc(NC(=O)c2cccc3c(-c4cnn(C)c4)coc23)cc(OC)c1OC	nt	46.1*	3.6	-0.6	nt	-1.3	10.6
COc1cccc(CNCc2ccc(OC)cc2OC)c1	nt	10.4	-4.9	-1.3	2.5	nt	nt
COc1ccccc1CN(C)C(=O)C(NC(=O)Cc1cccc2ccccc12)C(C)C (centres undefined)	nt	36.3*	7.8	1.5	-7.5	-8.9	-1.2
O=C(O)C12CC3CC(C1)CC(n1ncc(NCc4ccccc4)c(Cl)c1=O)(C3)C2	-1.6	31.8*	-4.6	1.8	-9.3	-1.0	-10.4
Cc1nc2ccc(NC(=O)c3ccc(S(=O)(=O)N(C)c4ccccc4)cc3)cc2s1	-6.4	29.8*	-0.8	-1.3	-6.6	26.6*	25.0
CS(=O)(=O)c1ccccc1C(=O)Nc1ccc(-c2nc3ccccc3[nH]2)cc1	nt	-0.8	-3.2	-2.5	6.1	nt	nt
Cc1ccc(NC(=O)c2ccccc2[N+](=O)[O-])nc1	-7.6	38.3*	-8.7	0.6	-1.7	0.1	-8.4
Cc1ccc(S(=O)(=O)n2cnc3ccccc32)cc1[N+](=O)[O-]	nt	28.9*	-5.2	1.4	3.1	-2.0	-3.2
O=C(CC1C(=O)NCCN1C(=O)c1ccc([N+](=O)[O-])cc1)Nc1ccc(F)cc1 (centres undefined)	nt	1.7	-0.3	-1.7	2.7	nt	nt
O=C(NCc1cccnc1)C(=O)Nc1nc2ccccc2s1	-8.1	29.6*	-2.4	-0.6	-5.5	-3.5	-18.9
c1ccc(-c2nc3c([nH]2)CCc2nonc2-3)cc1	-2.9	29.2*	-10.3	-2.2	-13.2	0.6	-2.5
CCCCNS(=O)(=O)c1cc2c3c(c1)CCN3C(=O)CC2	nt	2.1	7.0	0.6	5.7	nt	nt
CCOC(=O)CNC(=O)CCCCCC(=O)NCC(=O)OCC	0.9	8.8	3.0	-0.2	1.2	nt	nt
O=C(CN(Cc1ccco1)Cc1ccco1)Nc1cc(S(=O)(=O)N2CCCCC2)ccc1Cl	nt	29.1*	-12.5	3.4	-4.2	5.3	11.0
Cc1ccc(-c2nn(-c3ccccc3)cc2CO)cc1	nt	1.3	1.6	1.0	-3.5	nt	nt
COc1ccc(CCNC(=O)C2(C)CCC(=O)N2Cc2ccc(F)cc2Cl)cc1OC (centres undefined)	nt	38.9*	-0.1	-0.9	-6.0	1.1	6.5
COC(=O)[C@H](Cc1ccccc1)NS(=O)(=O)c1ccc(F)cc1Br	nt	5.3	6.6	-0.6	2.5	nt	nt
COc1cccc(C(C(=O)NC(C)(C)C)N(Cc2ccc(F)cc2)C(=O)CCC(=O)Nc2cc(C)on2)c1OC (centres undefined)	nt	29.7*	-4.3	0.3	-5.7	1.9	5.8
COc1ccc(-c2sc3ccc(N4CCOCC4)cc3c2C#Cc2ccsc2)cc1	nt	4.9	-12.9	-0.7	-2.2	nt	nt
N#Cc1ccc(C(C(=O)NC2CCCCC2)n2c(=O)c(-c3ccco3)nc3ccccc32)cc1 (centres undefined)	nt	nt	-1.1	nt	nt	nt	nt
Cc1ccc(NC(=O)c2cc3c(CO)cnc(C)c3oc2=Nc2cccc(C(N)=O)c2)cc1	nt	27.9	-8.1	-1.8	2.4	nt	nt
SMILES	TLR4 MyD88 comp	MC4R antagonist	NOD2 RIPK2 PPI	MC4R barr agon	TLR9-MyD88 block	U2OS cAMP counter	MC4R antag conf
CNC(=O)C(C)c1ncc(C(F)(F)F)cc1Cl (centres undefined)	-15.5	31.1*	5.9	0.6	9.4	0.8	-8.1
N=c1c2c(-c3ccccc3)c(-c3ccccc3)n(Cc3ccccc3)c2ncn1CCCn1ccnc1	6.6	28.8*	13.3	1.0	-16.2	-1.9	35.1*
Cn1cnnc1SCC(=O)Nc1ccc2nc(SCc3ccccc3Cl)sc2c1	8.3	17.1	1.4	0.2	1.0	nt	nt
Cc1c(C(=O)Nc2cccnc2)oc2ccc(Br)cc12	nt	-4.0	11.7	1.4	7.9	nt	nt
O=C(CCN1CCCC1Cc1ccccc1)c1ccc2c(c1)OCCO2 (centres undefined)	-5.3	36.5*	16.6	-2.9	-0.9	16.4*	35.2*
CCc1ccc(C(=O)COC(=O)c2cnc(C)cn2)cc1	-1.7	5.5	-5.0	-2.0	16.6	nt	nt
CC(=O)NCCc1ccc(S(=O)(=O)Nc2ccc3c(c2)OCCO3)cc1	nt	5.9	-4.0	-1.2	1.4	nt	nt
O=C1OCCN1C(=O)[C@H]1[C@H](c2ccc(Cl)cc2)C(c2ccccc2)=NN1c1ccc(Br)cc1	nt	6.2	13.7	-1.4	-8.7	nt	nt
O=C(c1c(F)cccc1F)N1CCC(n2nnc3cc(C(F)(F)F)ccc32)CC1	17.6	30.8*	0.2	-0.1	-3.4	-0.5	-1.6
Clc1ccc(CSc2nnc(-c3ccncc3)s2)cc1	nt	2.6	1.3	0.1	5.4	nt	nt
CS(=O)(=O)c1ccc(Cl)c(NC(=O)CSc2nc3ccccc3c(=O)n2CCCN2CCOCC2)c1	-7.5	31.5*	0.0	-0.9	8.1	2.1	-0.5
COc1ccccc1NC(=O)Cn1ncc2c1-c1ccccc1OC2	-12.6	5.6	-7.8	0.1	-7.0	nt	nt
Cc1cc2c(=O)n(C)c(SCC(=O)Nc3ccccc3C)nc2s1	nt	9.2	-11.2	1.4	-1.7	nt	nt
COC(=O)CSc1[nH]c2ccc(F)cc2c1[N+](=O)[O-]	nt	34.3*	2.5	-2.7	1.5	3.7	28.2
COc1ccc(N2CCN(C(=O)Nc3ccccc3Cl)CC2)cc1	-0.9	36.8*	-5.9	2.0	5.0	-1.1	4.5
COc1ccccc1[C@@H]1C(c2cccc(Cl)c2)=NN(c2ccccc2)[C@H]1C(=O)N1CCOC1=O	-10.1	6.6	7.5	2.4	5.1	nt	nt
